Assay results gathered from unrelated publications.
Each line is one published result; the experiments were not run side by side.
Target: Homeodomain-interacting protein kinase 1 (HIPK1, Homo sapiens, UniProt Q86Z02)

Cn1cc(-c2cccc(N3CCc4c(sc5c4CC(C)(C)C5)C3=O)c2CO)cc(Nc2ccncn2)c1=O — inhibition (enzyme activity, inhibitor; 1 µM): -2%
CC(C)(C)c1cc(C=C(C#N)C#N)cc(Br)c1O — remaining activity (enzyme activity, inhibitor; 0.5 µM): 104%
Cn1cncc1[C@@](O)(COc1ccc(C#N)cc1-c1ccc(OC(F)(F)F)cc1)c1ccc(C#N)cc1 — remaining binding (cell-free assay, competition with immobilised ligand; 1 µM): 79%
COc1ncccc1-c1cnn2ccc(N3CCN(C(=O)OC(C)C)CC3)nc12 — remaining binding (binding, competition with immobilised ligand; 1 µM): 92%
Nc1ncc(-c2nc(N3CCOCC3)nc(N3CCOCC3)n2)c(C(F)F)n1 — remaining binding (binding, competition with immobilised ligand; 10 µM): 69%
Cc1nn(C)cc1-c1nc2c(N3CCN(Cc4ccc(Cl)cc4)CC3)c(Cl)cnc2[nH]1 — remaining binding (binding, competition with immobilised ligand; 1 µM): 66%
O=c1[nH]c2ccccc2n1C1CCN(Cc2ccc(-c3[nH]c4cc5ncnc5cc4nc3-c3ccccc3)cc2)CC1 — remaining signal (cell-free assay; 0.5 µM): 106%
Cn1cc(-c2cc(F)cc(N3CCn4c(cc5c4CCCC5)C3=O)c2CO)cc(Nc2ccc(N3CCN(C4COC4)CC3)cn2)c1=O — inhibition (enzyme activity, inhibitor; 0.1 µM): 5%
